ChEMBL document CHEMBL4011658 (J Med Chem, 2017)
≈ marks a conversion by molar mass, not a printed value. Calls of active or inactive are those of the source. The rule behind the calls is not given here. Residues, ends and D or L forms follow the SMILES beside them. *: point of attachment. Boc = CC(C)(C)OC(=O)*; NHBn = c1ccc(CN*)cc1

Legend:
Vero = assay: Cytotoxicity against African green monkey Vero cells assessed as reduction in cell viability after 48 hrs by neutral red uptake assay; format: cell-based; conditions: chlorocebus sabaeus
Procedure, shortened: (§1)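 Cells seeded at 25 000 per well and grown 24 h to confluence, then exposed to peptides up to 10 μg/mL for 48 h; viability by modified neutral red uptake; doxorubicin positive control, DMSO negative control.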

Aspergillus = assay: Antifungal activity against Aspergillus; format: functional
Candida = assay: Antifungal activity against Candida; format: functional
BT-549 = assay: Cytotoxicity against human BT549 cells assessed as reduction in cell viability after 48 hrs by neutral red uptake assay; format: cell-based; conditions: bt-549, 48 h; procedure, shortened: as §1
SK-MEL = assay: Cytotoxicity against human SK-MEL cells assessed as reduction in cell viability after 48 hrs by neutral red uptake assay; format: cell-based; procedure, shortened: as §1
LLC-PK1 = assay: Cytotoxicity against pig LLC-PK1 cells assessed as reduction in cell viability after 48 hrs by neutral red uptake assay; format: cell-based, Sus scrofa; conditions: llc-pk1, 48 h; procedure, shortened: as §1
Escherichia coli = assay: Antibacterial activity against Escherichia coli ATCC 35218 after 16 to 20 hrs by alamar blue dye based CLSI method; format: functional
Cryptococcus neoformans = assay: Antifungal activity against Cryptococcus neoformans ATCC 90113 after 70 to 74 hrs by alamar blue dye based CLSI method; format: functional
SK-OV-3 = assay: Cytotoxicity against human SKOV3 cells assessed as reduction in cell viability after 48 hrs by neutral red uptake assay; format: cell-based; conditions: sk-ov-3, 48 h; procedure, shortened: as §1
[1] = Selectivity index, ratio of cytotoxicity against human SK-MEL cells to IC50 for Cryptococcus neoformans ATCC 90113; format: toxicity, cell-based; conditions: read-out: Selectivity Index
[2] = Selectivity index, ratio of cytotoxicity against pig LLC-PK1 cells to IC50 for Cryptococcus neoformans ATCC 90113; format: toxicity, cell-based; conditions: read-out: Selectivity Index
[3] = Selectivity index, ratio of cytotoxicity against African green monkey VERO cells to IC50 for Cryptococcus neoformans ATCC 90113; format: toxicity, cell-based; conditions: read-out: Selectivity Index
[4] = Selectivity index, ratio of cytotoxicity against human BT549 cells to IC50 for Cryptococcus neoformans ATCC 90113; format: toxicity, cell-based; conditions: read-out: Selectivity Index
[5] = Selectivity index, ratio of cytotoxicity against human SKOV3 cells to IC50 for Cryptococcus neoformans ATCC 90113; format: toxicity, cell-based; conditions: read-out: Selectivity Index

Row | SMILES | Activity (Vero) [µg/mL] | Activity (Aspergillus) | Activity (Candida) | Activity (BT-549) [µg/mL] | Activity (SK-MEL) [µg/mL] | Activity (LLC-PK1) [µg/mL] | Activity (Escherichia coli) | IC50 (Cryptococcus neoformans) [µg/mL] | Activity (SK-OV-3) [µg/mL] | selectivity ratio [1] | selectivity ratio [2] | selectivity ratio [3] | selectivity ratio [4] | selectivity ratio [5] | MFC (Cryptococcus neoformans) [µg/mL] | MIC (Cryptococcus neoformans) [µg/mL]
1 | CC(C)(C)OC(=O)N[C@@H](Cc1c[nH]c(-c2ccc(C(C)(C)C)cc2)n1)C(=O)N[C@@H](Cc1c[nH]c2ccccc12)C(=O)N[C@@H](Cc1c[nH]c(-c2ccc(C(C)(C)C)cc2)n1)C(=O)NCc1ccccc1 | > 10 | inactive | inactive | > 10 | > 10 | > 10 | inactive | > 20 | > 10 |  |  |  |  |  |  | 
2 | CC(C)(C)OC(=O)N[C@@H](Cc1c[nH]c(-c2ccc(-c3ccccc3)cc2)n1)C(=O)N[C@@H](Cc1c[nH]c2ccccc12)C(=O)N[C@@H](Cc1c[nH]c(-c2ccc(-c3ccccc3)cc2)n1)C(=O)NCc1ccccc1 | > 10 | inactive | inactive | > 10 | > 10 | > 10 | inactive | > 20 | > 10 |  |  |  |  |  |  | 
3 | COC(=O)[C@H](Cc1c[nH]c(-c2ccccc2)n1)NC(=O)[C@H](Cc1c[nH]c2ccccc12)NC(=O)[C@@H](N)Cc1c[nH]c(-c2ccccc2)n1 | > 10 | inactive | inactive | > 10 | > 10 | > 10 | inactive | 3.71 (≈ 5.75 µM) | > 10 | > 2.7 | > 2.7 | > 2.7 | > 2.7 | > 2.7 | 10 (≈ 15.5 µM) | 10 (≈ 15.5 µM)
4 | N[C@@H](Cc1cnc[nH]1)C(=O)N[C@@H](Cc1c[nH]c2ccccc12)C(=O)N[C@@H](Cc1cnc[nH]1)C(=O)NCc1ccccc1 (H-His-Trp-His-NHBn) | > 10 | inactive | inactive | > 10 | > 10 | > 10 | inactive |  | > 10 | > 1.2 | > 1.2 | > 1.2 | > 1.2 | > 1.2 | 10 (≈ 17.6 µM) | 10 (≈ 17.6 µM)
5 | COC(=O)[C@H](Cc1c[nH]c(-c2ccc(-c3ccccc3)cc2)n1)NC(=O)[C@H](Cc1c[nH]c2ccccc12)NC(=O)[C@H](Cc1c[nH]c(-c2ccc(-c3ccccc3)cc2)n1)NC(=O)OC(C)(C)C | > 10 | inactive | inactive | > 10 | > 10 | > 10 | inactive | > 20 | > 10 |  |  |  |  |  |  | 
6 | Cc1ccc(-c2nc(C[C@H](NC(=O)OC(C)(C)C)C(=O)N[C@@H](Cc3c[nH]c4ccccc34)C(=O)N[C@@H](Cc3c[nH]c(-c4ccc(C)cc4)n3)C(=O)NCc3ccccc3)c[nH]2)cc1 | > 10 | inactive | inactive | > 10 | > 10 | > 10 | inactive | 12.6 (≈ 14.9 µM) | > 10 |  |  |  |  |  | > 20 | > 20
7 | N[C@@H](Cc1c[nH]c(-c2ccc(-c3ccccc3)cc2)n1)C(=O)N[C@@H](Cc1c[nH]c2ccccc12)C(=O)N[C@@H](Cc1c[nH]c(-c2ccc(-c3ccccc3)cc2)n1)C(=O)NCc1ccccc1 | > 10 | inactive | inactive | > 10 | > 10 | > 10 | inactive | 1.4 (≈ 1.61 µM) | > 10 | > 7.1 | > 7.1 | > 7.1 | > 7.1 | > 7.1 | 2.5 (≈ 2.87 µM) | 2.5 (≈ 2.87 µM)
8 | COC(=O)[C@H](Cc1c[nH]c(-c2ccc(C(C)(C)C)cc2)n1)NC(=O)[C@H](Cc1c[nH]c2ccccc12)NC(=O)[C@H](Cc1c[nH]c(-c2ccc(C(C)(C)C)cc2)n1)NC(=O)OC(C)(C)C | > 10 | inactive | inactive | > 10 | > 10 | > 10 | inactive | 1.27 (≈ 1.48 µM) | > 10 | > 7.9 | > 7.9 | > 7.9 | > 7.9 | > 7.9 | 5 (≈ 5.83 µM) | 5 (≈ 5.83 µM)
9 | COC(=O)[C@H](Cc1c[nH]c(-c2ccccc2)n1)NC(=O)[C@H](Cc1c[nH]c2ccccc12)NC(=O)[C@H](Cc1c[nH]c(-c2ccccc2)n1)NC(=O)OC(C)(C)C | > 10 | inactive | inactive | > 10 | > 10 | > 10 | inactive | 9.14 (≈ 12.3 µM) | > 10 | > 1.1 | > 1.1 | > 1.1 | > 1.1 | > 1.1 | > 20 | > 20
10 | COC(=O)[C@H](Cc1c[nH]cn1)NC(=O)[C@H](Cc1c[nH]c2ccccc12)NC(=O)[C@@H](N)Cc1c[nH]cn1 (H-His-Trp-His-OMe) | > 10 | inactive | inactive | > 10 | > 10 | > 10 | inactive | 9.81 (≈ 19.9 µM) | > 10 | > 1 | > 1 | > 1 | > 1 | > 1 | 20 (≈ 40.6 µM) | 20 (≈ 40.6 µM)
11 | Cc1ccc(-c2nc(C[C@H](NC(=O)[C@H](Cc3c[nH]c4ccccc34)NC(=O)[C@@H](N)Cc3c[nH]c(-c4ccc(C)cc4)n3)C(=O)NCc3ccccc3)c[nH]2)cc1 | > 10 | inactive | inactive | > 10 | > 10 | > 10 | inactive | 5.56 (≈ 7.43 µM) | > 10 | > 1.8 | > 1.8 | > 1.8 | > 1.8 | > 1.8 | 10 (≈ 13.4 µM) | 10 (≈ 13.4 µM)
12 | COc1ccc(-c2nc(C[C@H](NC(=O)[C@H](Cc3c[nH]c4ccccc34)NC(=O)[C@@H](N)Cc3c[nH]c(-c4ccc(OC)cc4)n3)C(=O)NCc3ccccc3)c[nH]2)cc1 | > 10 | inactive | inactive | > 10 | > 10 | > 10 | inactive | 7.2 (≈ 9.23 µM) | > 10 | > 1.4 | > 1.4 | > 1.4 | > 1.4 | > 1.4 | > 20 | > 20
13 | CC(C)(C)OC(=O)N[C@@H](Cc1cnc[nH]1)C(=O)N[C@@H](Cc1c[nH]c2ccccc12)C(=O)N[C@@H](Cc1cnc[nH]1)C(=O)NCc1ccccc1 (Boc-His-Trp-His-NHBn) | > 10 | inactive | inactive | > 10 | > 10 | > 10 | inactive |  | > 10 | > 12.5 | > 12.5 | > 12.5 | > 12.5 | > 12.5 | 1.25 (≈ 1.87 µM) | 1.25 (≈ 1.87 µM)
